Assay results reported in ChEMBL document CHEMBL1149664, “Anthranilamide inhibitors of factor Xa” (2007).

Legend:
[1] = molecular target: Coagulation factor X (Homo sapiens) (UniProt P00742); experiment: Inhibition of human factor 10a
How it was run: (§1)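 Values are reported as an apparent association constant (Kassoc) between enzyme and inhibitor, in 10^6 L/mol.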

[2] = test system: Plasma; experiment: Anticoagulant potency in human citreated plasma assessed as concentration required to double activated partial thromboplastin time; assay type: functional
[3] = molecular target: Prothrombin (Homo sapiens) (UniProt P00734); experiment: Inhibition of human factor 2a; how it was run: as §1
[4] = test system: Plasma; experiment: Anticoagulant potency in human citreated plasma assessed as concentration required to double prothrombin time; assay type: functional

Sequence of Coagulation factor X (Homo sapiens) (P00742 41-179 limits assumed): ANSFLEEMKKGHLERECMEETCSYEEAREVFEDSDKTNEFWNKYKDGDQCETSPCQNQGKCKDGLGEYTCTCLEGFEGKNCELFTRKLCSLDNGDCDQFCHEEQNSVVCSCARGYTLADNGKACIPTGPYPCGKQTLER
Sequence of Coagulation factor X (Homo sapiens) (P00742 235-488 limits assumed): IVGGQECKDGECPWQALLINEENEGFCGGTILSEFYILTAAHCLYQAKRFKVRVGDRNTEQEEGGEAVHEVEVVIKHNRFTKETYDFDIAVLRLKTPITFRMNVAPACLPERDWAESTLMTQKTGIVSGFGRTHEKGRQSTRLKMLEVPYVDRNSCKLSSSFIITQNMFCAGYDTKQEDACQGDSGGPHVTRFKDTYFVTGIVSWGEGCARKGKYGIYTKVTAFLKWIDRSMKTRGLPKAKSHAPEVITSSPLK

SMILES | Kapp [1] | Kapp [3] | Activity [2] [µM] | Activity [4] [µM]
CC(C)(C)c1ccc(C(=O)Nc2ccccc2C(=O)Nc2ccc(Cl)cn2)cc1 | 42 10^6L/mol | – | – | –
CN(C)CCCNC(=S)N1CCC(Oc2cc(C(C)(C)C)ccc2C(=O)Nc2ccccc2C(=O)Nc2ccc(Cl)cn2)CC1 | 170 10^6L/mol | 145 10^6L/mol | 2.9 | 2.9
CC(C)(CNC(=O)OC(C)(C)C)COc1cc(C(C)(C)C)ccc1C(=O)Nc1ccccc1C(=O)Nc1ccc(Cl)cn1 | 2.9 10^6L/mol | 0.14 10^6L/mol | >70 | >70
COc1ccc(NC(=O)c2ccccc2NC(=O)c2ccc(C(C)C)cc2)cc1 | 7 10^6L/mol | – | – | –
CC(C)(C)c1ccc(C(=O)Nc2ccccc2C(=O)Nc2ccc(Cl)cc2)cc1 | 0.5 10^6L/mol | – | – | –
COc1ccc(C(=O)Nc2ccccc2C(=O)Nc2ccc(C(C)(C)C)cc2)cc1 | 0.03 10^6L/mol | – | – | –
CC(C)(C)c1ccc(C(=O)Nc2ccccc2C(=O)Nc2ccc(Cl)cn2)c(OC2CCN(C(=O)Nc3ccccc3F)CC2)c1 | 307 10^6L/mol | 27 10^6L/mol | 21.5 | 30.2
CC(C)(C)c1ccc(C(=O)Nc2ccccc2C(=O)Nc2ccc(Cl)cn2)c(OC2CCN(C(=O)CCC(=O)O)CC2)c1 | 714 10^6L/mol | 4 10^6L/mol | 6.1 | 5.3
CC(C)(C)c1ccc(C(=O)Nc2ccccc2C(=O)Nc2ccc(Cl)cn2)c(OC2CCN(C(=O)Cn3cnnn3)CC2)c1 | 448 10^6L/mol | 134 10^6L/mol | 8 | 10
CC(C)(C)c1ccc(C(=O)Nc2ccccc2C(=O)Nc2ccc(Cl)cn2)c(OC2CCN(C(=S)NCc3cccnc3)CC2)c1 | 733 10^6L/mol | 34 10^6L/mol | 13.4 | 21.8
CC(C)(C)c1ccc(C(=O)Nc2ccccc2C(=O)Nc2ccc(Cl)cn2)c(OC2CCN(Cc3ccccc3)CC2)c1 | 488 10^6L/mol | 20 10^6L/mol | 28.1 | 44.6
Cn1nccc1C(=O)N1CCC(Oc2cc(C(C)(C)C)ccc2C(=O)Nc2ccccc2C(=O)Nc2ccc(Cl)cn2)CC1 | 513 10^6L/mol | 21 10^6L/mol | 5.7 | 7.6
CN(C)CC(=O)N1CCC(Oc2cc(C(C)(C)C)ccc2C(=O)Nc2ccccc2C(=O)Nc2ccc(Cl)cn2)CC1 | 176 10^6L/mol | 60 10^6L/mol | – | –
CC(C)(C)OC(=O)N1CCCCC1COc1cc(C(C)(C)C)ccc1C(=O)Nc1ccccc1C(=O)Nc1ccc(Cl)cn1 (stereo not drawn) | 3.1 10^6L/mol | 3.9 10^6L/mol | >70 | >70
COc1ccc(NC(=O)c2ccccc2NC(=O)c2ccc(OC)cc2)cc1 | 1 10^6L/mol | – | – | –
CC(C)(C)OC(=O)N1CCC(Oc2cc(C(C)(C)C)ccc2C(=O)Nc2ccccc2C(=O)Nc2ccc(Cl)cn2)CC1 | 69 10^6L/mol | 6 10^6L/mol | 55 | 64
CC(C)(C)c1ccc(C(=O)Nc2ccccc2C(=O)Nc2ccc(Cl)cn2)c(OC2CCN(Cc3ccccc3C(=O)O)CC2)c1 | 1160 10^6L/mol | 72 10^6L/mol | 0.57 | 1
COc1ccc(NC(=O)c2ccccc2NC(=O)c2ccc(C(C)(C)C)cc2)cc1 | 5 10^6L/mol | – | – | –

More lines, main results first:

Kapp [1] | Kapp [3] | SMILES | Activity [2] [µM] | Activity [4] [µM]
219 10^6L/mol | 67 10^6L/mol | CC(C)(C)c1ccc(C(=O)Nc2ccccc2C(=O)Nc2ccc(Cl)cn2)c(OCC2CCCCN2)c1 (stereo not drawn) | 1.4 | 1.4
23 10^6L/mol | 0.02 10^6L/mol | CC(C)(C)c1ccc(C(=O)Nc2ccccc2C(=O)Nc2ccc(Cl)cn2)c(O)c1 | >100 | >100
450 10^6L/mol | 23 10^6L/mol | CC(C)(C)c1ccc(C(=O)Nc2ccccc2C(=O)Nc2ccc(Cl)cn2)c(OC2CCN(Cc3ccsc3)CC2)c1 | 14.8 | 20
54 10^6L/mol | 0.2 10^6L/mol | CC(C)(C)OC(=O)NCCCOc1cc(C(C)(C)C)ccc1C(=O)Nc1ccccc1C(=O)Nc1ccc(Cl)cn1 | >70 | >70
709 10^6L/mol | 17 10^6L/mol | NCCCOc1cc(N2CCSCC2)ccc1C(=O)Nc1ccccc1C(=O)Nc1ccc(Cl)cn1 | 0.69 | 0.61
76 10^6L/mol | 1100 10^6L/mol | CC(C)(CN)COc1cc(C(C)(C)C)ccc1C(=O)Nc1ccccc1C(=O)Nc1ccc(Cl)cn1 | 2 | 1.6
1440 10^6L/mol | 152 10^6L/mol | CC(C)(C)c1ccc(C(=O)Nc2ccccc2C(=O)Nc2ccc(Cl)cn2)c(OCCCN)c1 | 0.85 | 0.79
874 10^6L/mol | 7.3 10^6L/mol | NCCCOc1cc(N2CC[C@@H](N)C2)ccc1C(=O)Nc1ccccc1C(=O)Nc1ccc(Cl)cn1 | 0.4 | 0.45
3080 10^6L/mol | 24 10^6L/mol | COCCN1CCC(Oc2cc(C(C)(C)C)ccc2C(=O)Nc2ccccc2C(=O)Nc2ccc(Cl)cn2)CC1 | 2.1 | 2.1
3440 10^6L/mol | 25 10^6L/mol | CC(C)N1CCC(Oc2cc(C(C)(C)C)ccc2C(=O)Nc2ccccc2C(=O)Nc2ccc(Cl)cn2)CC1 | 1.2 | 1.8
82 10^6L/mol | 2 10^6L/mol | CN1CCN(c2ccc(C(=O)Nc3ccccc3C(=O)Nc3ccc(Cl)cn3)c(OCCCN)c2)CC1 | – | –
3010 10^6L/mol | 40 10^6L/mol | NCCCOc1cc(N2CCCC2)ccc1C(=O)Nc1ccccc1C(=O)Nc1ccc(Cl)cn1 | 0.41 | 0.41
323 10^6L/mol | 17 10^6L/mol | NCCCOc1cc(N2CCCCC2)ccc1C(=O)Nc1ccccc1C(=O)Nc1ccc(Cl)cn1 | 1 | 0.93
130 10^6L/mol | 25 10^6L/mol | NCCCOc1cc(N2CCCCCC2)ccc1C(=O)Nc1ccccc1C(=O)Nc1ccc(Cl)cn1 | 3.1 | 2.7
1370 10^6L/mol | 37 10^6L/mol | CC(C)(C)c1ccc(C(=O)Nc2ccccc2C(=O)Nc2ccc(Cl)cn2)c(OC2CCN(CC3CC3)CC2)c1 | 2.4 | 2.5
516 10^6L/mol | 5.8 10^6L/mol | NCCCOc1cc(N2CCOCC2)ccc1C(=O)Nc1ccccc1C(=O)Nc1ccc(Cl)cn1 | 0.26 | 0.34
1110 10^6L/mol | 114 10^6L/mol | CC(C)(C)c1ccc(C(=O)Nc2ccccc2C(=O)Nc2ccc(Cl)cn2)c(OC2CCNCC2)c1 | 0.85 | 0.88
8970 10^6L/mol | 24 10^6L/mol | CN1CCCN(c2ccc(C(=O)Nc3ccccc3C(=O)Nc3ccc(Cl)cn3)c(OCCCN)c2)CC1 | 0.1 | –
2160 10^6L/mol | 54 10^6L/mol | CC(C)(C)c1ccc(C(=O)Nc2ccccc2C(=O)Nc2ccc(Cl)cn2)c(OC2CCN(Cc3ncc[nH]3)CC2)c1 | 1.8 | 2.6
1940 10^6L/mol | 30 10^6L/mol | CCCN1CCC(Oc2cc(C(C)(C)C)ccc2C(=O)Nc2ccccc2C(=O)Nc2ccc(Cl)cn2)CC1 | 3.1 | 3.3
1630 10^6L/mol | 61 10^6L/mol | CN1CCC(Oc2cc(C(C)(C)C)ccc2C(=O)Nc2ccccc2C(=O)Nc2ccc(Cl)cn2)CC1 | 0.93 | 1.1
